Assay results: article PMC9072715 (RSC Advances, 2019)

Columns and labels:
HeLa cells = assay: CCK-8 anti-proliferative assay, HeLa; type: cell-based; conditions: Homo sapiens, 48 h, read-out: IC50 HeLa, HeLa, CCK-8, 48 h
Method in brief: (§1)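 Log-phase cells in DMEM were plated at 1 × 10^4 per well and allowed 12 h at 37 °C and 5% CO2. Test compounds (0–80 μM) were added for 48 h. Medium was replaced with medium containing 10% CCK-8 for 4 h, and A450 was read. Percent inhibition was calculated against the untreated control and doxorubicin (positive control), and IC50 was obtained by curve fitting.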

MCF-7 cells = assay: CCK-8 anti-proliferative assay, MCF-7; type: cell-based, human; conditions: read-out: IC50 MCF-7; MCF-7, CCK-8, 48 h
Method in brief: as §1

rabbit erythrocytes = assay: Hemolysis of red blood cells assay; type: cell-based, NewZealand rabbit; conditions: 10% rabbit erythrocyte suspension, 3 to 48 μM, 4 hours, room temperature
Method in brief: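 Heparinized blood came from a healthy New Zealand rabbit. Erythrocytes were washed three times in saline and diluted to a 10% suspension. The suspension was mixed 1:1 by volume with sample solution (0–48 μM test compound) and left 4 h at room temperature. Hemolysis was then assessed by observation.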

IC50 (HeLa cells) [µM] | IC50 (MCF-7 cells) [µM] | SMILES | Hemolytic effect (rabbit erythrocytes)
55 | > 80 | C/C=C(/C)C(=O)O[C@H]1[C@H](OC(C)=O)[C@]2(CO)[C@H](O)C[C@]3(C)C(=CC[C@@H]4[C@@]5(C)CC[C@H](O[C@@H]6O[C@H](C(=O)O)[C@@H](O[C@@H]7O[C@H](CO)[C@@H](O)[C@H](O)[C@H]7O)[C@H](O)[C@H]6O[C@@H]6O[C@H](CO)[C@@H](O)[C@H](O)[C@H]6O)[C@](C)(CO)[C@@H]5CC[C@]43C)[C@@H]2CC1(C)C [Compound 7, Escin Ib] | –
– | – | C/C=C(\C)C(=O)O[C@H]1[C@H](OC(C)=O)[C@]2(CO)[C@H](O)C[C@]3(C)C(=CC[C@@H]4[C@@]5(C)CC[C@H](O[C@@H]6O[C@H](C(=O)O)[C@@H](O[C@@H]7O[C@H](CO)[C@@H](O)[C@H](O)[C@H]7O)[C@H](O)[C@H]6O[C@@H]6O[C@H](CO)[C@@H](O)[C@H](O)[C@H]6O)[C@](C)(CO)[C@@H]5CC[C@]43C)[C@@H]2CC1(C)C [Compound 6, Escin Ia] | showed hemolytic effect at 24 and 48 μM
